TDP2 absorb – TDP2 (human) inhibition, absorbance primary screen | O95551 | recombinant TDP2, T5PNP hydrolysis, p-nitrophenol absorbance 415 nm | 370,000 compounds, 0.34% hits | inhibition, % at 12.8 µM | AID 720702;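 active means inhibition above the mean of all tested compounds plus 3 SD, set per campaign, cut at about 25% in these data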;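 further: 0% = DMSO with enzyme and 100% = buffer with substrate but no TDP2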
Target sequence (O95551 whole entry, looked up): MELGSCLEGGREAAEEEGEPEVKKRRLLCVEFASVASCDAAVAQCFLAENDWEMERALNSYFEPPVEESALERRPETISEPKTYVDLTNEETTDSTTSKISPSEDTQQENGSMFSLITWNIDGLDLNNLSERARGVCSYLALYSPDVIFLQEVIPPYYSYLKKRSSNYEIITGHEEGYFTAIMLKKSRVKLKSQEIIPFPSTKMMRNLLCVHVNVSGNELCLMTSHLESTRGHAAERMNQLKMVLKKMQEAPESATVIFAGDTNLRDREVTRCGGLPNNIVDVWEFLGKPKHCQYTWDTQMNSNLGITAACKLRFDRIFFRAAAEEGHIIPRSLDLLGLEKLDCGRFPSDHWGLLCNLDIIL
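Material: recombinant human TDP2; quantity: TDP2 enzyme at 120 nM final; medium: Tris-HCl pH 7.5 with MgCl2; compound: single concentration, 12.8 µM nominal, with 1% DMSO; incubation: 2 h enzyme incubation at 37 °C; signal: epi absorbance; measure: percent inhibition; benchmarks: high control without enzyme, low control DMSO plus TDP2; repeats: singlicate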
CASP6 VEID inh – caspase-6 (human) enzyme inhibition | P55212 | purified caspase-6, Z-VEID-R110 cleavage fluorescence | inhibition, % at 12.5 µM | 350,000 compounds, 0.53% hits | AID 686996;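 active means mean inhibition across replicates at least about 35%, with every replicate also reaching that limit, limit read from the data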;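 further: 0% = median of neutral control wells and 100% = no fluorescence left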
Target sequence (P55212 24-179 limits assumed): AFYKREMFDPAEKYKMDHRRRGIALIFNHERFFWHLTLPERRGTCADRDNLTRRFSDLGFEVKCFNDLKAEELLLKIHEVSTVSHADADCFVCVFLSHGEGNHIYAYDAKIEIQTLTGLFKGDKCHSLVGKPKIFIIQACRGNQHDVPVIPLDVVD
Target sequence (P55212 194-293 limits assumed): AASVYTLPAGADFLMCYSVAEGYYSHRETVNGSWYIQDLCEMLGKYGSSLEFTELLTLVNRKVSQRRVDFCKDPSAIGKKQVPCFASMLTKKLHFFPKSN
UCH37 inh – human UCH37 deubiquitinating enzyme inhibition; Q9Y5K5; purified proteasome/UCH37, Ub-AMC cleavage fluorescence; inhibition, % (no concentration beside the values); 330,000 compounds, 0.33% hits; AID 588478;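 active means mean inhibition over replicate wells above about 20%, limit read from the data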;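 further: 0% = compound-free wells with enzyme and 100% = wells lacking proteasome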
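Material: Human UCH37 enzyme supplied as purified proteasome complex | Schedule: 30 min compound-proteasome preincubation then 25 min substrate reaction, room temperature | Detection: AMC fluorescence from Ub-AMC cleavage, excitation 355 nm, emission 460 nm | Benchmarks: Wells without proteasome as full block, compound-free enzyme plus substrate as uninhibited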
LEDGF integ inh – blocks HIV-1 LEDGF/p75-dependent DNA integration. TR-FRET IN-LEDGF/p75 DNA integration, Eu/Cy5. inhibition, % at 3.7 µM. 370,000 compounds, 0.64% hits. AID 743269;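 active means inhibition above the screen-wide mean plus 3 SD, cut at about 13% in these data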;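 further: signal is the Cy5 over europium emission ratio at 671 and 618 nm; 0% = plate median of compound wells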
NSD2 inh – NSD2 (human) methyltransferase inhibition; NSD2 peptide methylation, AlphaScreen, 120 min; 310,000 compounds, 0.54% hits; inhibition, % at 12.5 µM; in the data active means inhibition above about 50%
IN multimer act – activates HIV-1 integrase multimerization in LEDGF counter-screen | shares compounds with LEDGF integ inh | TR-FRET HIV-1 integrase multimerization, biochemical | activation, % at 7.7 µM | 2,000 compounds, 17% hits | AID 1053131; in the data active means activation above about 8.9%
TRFRET interf – counter-screen for LEDGF/p75 integration inhibitors: TR-FRET optical interference; inhibition, % at 7.7 µM; TR-FRET optical interference counterscreen, HIV-1 IN multimerization; 2,000 tested, under 10 active; shares compounds with LEDGF integ inh;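 active means inhibition above the mean over all tested compounds plus 3 SD, which no compound reached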;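 further: 0% = integrase with antibodies and DMSO and 100% = antibodies without integrase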
IN-LEDGF confirm – confirmation of HIV-1 LEDGF/p75-dependent integration inhibitors; shares compounds with LEDGF integ inh; TR-FRET LEDGF/p75-dependent HIV-1 integration, biochemical; inhibition, % at 3.7 µM; 2,000 compounds, 36% hits; in the data active means inhibition above about 14%
The depositor's hits bear a star; i = inactive; x = not tested or not shown. In the library only some 1.3% were active in any assay of this set; here they are far more common.

SMILES | TDP2 absorb | CASP6 VEID inh | UCH37 inh | LEDGF integ inh | NSD2 inh | IN multimer act | TRFRET interf | IN-LEDGF confirm
COc1ccc(C(=O)N2N=C3CC(C)(C)OCC3C2c2ccccc2)cc1 (configuration not stated) | -10 | 1 | 0 | 66* | -3 | 0 | 1 | -7
CCOC(=O)C1=C(O)/C(=C\c2ccc(CNC(=O)C(=O)Nc3ccccc3)o2)N=C1C | -1 | x | -2 | 25* | 2 | 10* | -52 | 26*
Clc1ccc2oc(-c3ccccc3)nc2c1 | 13 | x | 0 | 19* | 14 | 6 | -20 | 4
Cc1cc(C)n2nc(-c3ccsc3-n3c(C)ccc3C)cc2n1 | -2 | x | 1 | 24* | 4 | 4 | -21 | 20*
N#C/C(=C\c1ccc(O)c(O)c1)C(=O)N1CCCC1 | -9 | 9 | 9 | 2 | 10 | x | x | x
O=C1Nc2ccc(S(=O)(=O)N3CCCC3)c3cccc1c23 | -12 | x | -89 | 3 | -3 | x | x | x
C=CCCC1CN(Cc2ccc(OC)cc2)S(=O)(=O)c2c(cccc2N(C)S(=O)(=O)c2ccc(C)cc2)O1 (configuration not stated) | 10 | 1 | x | 89* | x | 2 | -10 | -8
COc1ccc(C2CC(c3ccc(C)cc3)=NN2C(=O)c2ccccc2)cc1 (configuration not stated) | 10 | -2 | 1 | -6 | -1 | x | x | x
CC(=NNS(=O)(=O)c1ccc([N+](=O)[O-])cc1)c1ccc(NC(=O)c2ccco2)cc1 | x | x | 7 | x | x | x | x | x
Cc1cccc(Nc2nc(N)nc(N)c2N=O)c1 | -11 | 0 | 9 | 3 | 0 | x | x | x
Cc1ccc(-c2ccc(C=NNC(=O)CN3CCOCC3)o2)cc1[N+](=O)[O-] | x | x | 20 | x | x | x | x | x
CCC1(CC)Cc2ccccc2-c2nc(NCCCO)[nH]c(=O)c21 | -11 | 7 | -349 | 14* | -5 | 0 | -2 | 6
C[C@H]1c2cccc(O)c2C(=O)C2C(=O)C3(O)C(=O)C(C(N)=O)C(=O)[C@@H](N(C)C)[C@@H]3[C@@H](O)[C@@H]21 (some centres not stated) | -1 | 21 | 4 | 8 | x | x | x | x
Cc1ccc(NN=C(C#N)C(=N)N2CCCCC2)cc1 | x | x | 11 | x | x | x | x | x
O=c1c(C=NCCCO)c(-c2ccccc2)[nH]n1-c1nc2ccccc2s1 | 23 | 0 | 2 | 21* | 2 | -1 | 6 | -2
N#C/C(=C\c1ccc(O)c(O)c1)C(=O)c1ccc(O)c(O)c1 | 1 | 72* | 16 | 91* | x | 20* | -101 | 90*
C=C1c2cccc(O)c2C(O)=C2C(=O)[C@]3(O)C(O)=C(C(N)=O)C(=O)[C@@H](N(C)C)[C@@H]3[C@@H](O)[C@H]12 | 22 | 94* | 2 | 85* | x | 50* | -180 | 63*
CC(=NNC(=O)c1ccc(Br)cc1)c1cccc(NC(=O)c2cccnc2)c1 | x | x | 2 | x | x | x | x | x
COCCCN=Cc1c(-c2ccccc2)[nH]n(-c2nc3ccccc3s2)c1=O | 7 | 3 | 4 | 1 | -2 | x | x | x
Cc1ccc(S(=O)(=O)Nc2ccc(Br)cc2/C=N/n2cnnc2)cc1 | 10 | x | x | 17* | -1 | 0 | 0 | 28*
CCN(C[C@H]1N[C@@](C)(C(=O)OC)[C@H]2C(=O)N(C)C(=O)[C@@H]12)S(=O)(=O)c1ccc(C)cc1 | -7 | 0 | 3 | 34* | x | -3 | 12 | -1
Cc1cc2cc(C#N)c(NCCNC(=S)NCCCN3CCOCC3)nc2cc1C | -8 | -11 | -71 | -3 | 2 | x | x | x
CN1C(=O)C(=NOC(=O)c2ccccc2)c2ccccc21 | x | x | 1 | x | x | x | x | x
O=C1Nc2ccc(S(=O)(=O)N3CCCC3C(=O)O)c3cccc1c23 (configuration not stated) | -1 | 1 | -19 | 14* | x | -2 | 10 | -6
COc1ccc2nc(NCCNC(=S)NCCCN3CCOCC3)c(C#N)cc2c1 | -9 | -12 | -132 | 35* | -4 | 1 | -4 | -7
SMILES | TDP2 absorb | CASP6 VEID inh | UCH37 inh | LEDGF integ inh | NSD2 inh | IN multimer act | TRFRET interf | IN-LEDGF confirm
Cc1ccc(-c2cc3nc(C)cc(C)n3n2)cc1 | -1 | -1 | -21 | -2 | -5 | x | x | x
CCN=C1S/C(=C\c2cc(Cl)c(OC)c(OC)c2)C(=O)N1CC | 4 | -1 | -24 | 17* | 14 | 0 | 1 | -11
C=CCCC1CN(Cc2ccc(OC)cc2)S(=O)(=O)c2c(Oc3ccc(C(C)C)cc3)cccc2O1 (configuration not stated) | 1 | -9 | x | 0 | x | x | x | x
COc1ccccc1NC(=O)CSCC(=O)N1c2ccccc2CCc2ccccc21 | 0 | -1 | 6 | 13* | 22 | 0 | -2 | -2
C[C@H]1c2cccc(O)c2C(O)=C2C(=O)C3(O)C(O)=C(C(N)=O)C(=O)[C@@H](N(C)C)[C@@H]3[C@@H](O)[C@@H]21 (some centres not stated) | 1 | 24 | 0 | 8 | x | x | x | x
CCC1(C)Cc2ccccc2-c2nc(NCCCO)[nH]c(=O)c21 (configuration not stated) | 0 | 3 | i | -4 | 0 | x | x | x
Cc1cc(F)ccc1NC(=O)C1CCN(C(=O)Nc2ccccc2)CC1 | x | x | 2 | x | 1 | x | x | x
CN(C)c1ccc(O)c2c1CC1CC3C(N(C)C)C(=O)C(C(N)=O)=C(O)[C@@]3(O)C(=O)C1=C2O (some centres not stated) | -6 | 31 | 1 | 22* | x | 10.0* | -50 | 2
CCC(CC)C(=O)OCC(=O)NC12CC3CC(CC(C3)C1)C2 | 3 | 0 | 1 | 14* | 18 | -2 | 10 | 6
Cc1cccc(-n2cnc(C(=O)NN=Cc3ccc(Br)cc3)c2)n1 | x | x | 3 | x | x | x | x | x
Cc1ccc(N(C)c2nc(N)nc(N)c2N=O)cc1 | 8 | 24 | x | 14* | x | 2 | -12 | 17*
COc1ccc(Cl)cc1Nc1nc(NCCO)nc(N2CCCC2)n1 | 4 | -2 | 1 | 24* | -2 | 2 | -7 | -1
COc1cccc(NC(=O)N2CCC(C(=O)Nc3ccc(C)cc3C)CC2)c1 | -2 | x | 3 | 38* | x | 1 | -7 | -4
Cc1cc([N+](=O)[O-])c(-c2ccc(C=Nn3cnnc3)o2)cc1Cl | x | x | 1 | x | x | x | x | x
CN(C)c1ccc(O)c2c1CC1CC3[C@@H](N(C)C)C(=O)C(C(N)=O)C(=O)[C@]3(O)C(=O)C1C2=O (some centres not stated) | 5 | 22 | 5 | 37* | x | 5 | -25 | 7

Source: PubChem (several laboratories)
